pIC50: −log10 of the molar value.
Assays:
[1] = Maximal concentration in rats after 0.5 mg/kg oral dose; assay type: ADME, organism-based; set-up: dose 0.5 mg/kg, route oral; details: rat, in vivo
Cytochrome P450 2C9 = Cytochrome P450 2C9 (Homo sapiens, UniProt P11712); experiment: Interaction with human cytochrome P450 isoform 2C9 expressed in baculovirus-insect cells; assay type: ADME
How it was run: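 Microsomes from baculovirus-insect cells expressing human CYP1A2, 2C9, 2C19, 2D6 or 3A4. Compound serially diluted with an NADPH-regenerating mix (16.3 μM NADP+, 0.83 mM glucose-6-phosphate, 0.83 mM MgCl2, 0.4 U/mL G6PDH). Pre-warmed 10 min at 37 °C, then isoform-specific substrate added in 0.35 M potassium phosphate pH 7.4. Fluorometric read-out; IC50 by nonlinear regression.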

[2] = Time to achieve maximal concentration in rats after 0.2 mg/kg intravenous dose; assay type: ADME, organism-based; set-up: dose 0.2 mg/kg, route intravenous; details: rat, in vivo
[3] = Time to achieve maximal concentration in rats after 0.5 mg/kg oral dose; assay type: ADME, organism-based; set-up: dose 0.5 mg/kg, route oral; details: rat, in vivo
[4] = biological target: T1, Amyloid-beta precursor protein (Homo sapiens, UniProt P05067); details: at 100 µM
Target sequence in this assay (P05067 whole entry): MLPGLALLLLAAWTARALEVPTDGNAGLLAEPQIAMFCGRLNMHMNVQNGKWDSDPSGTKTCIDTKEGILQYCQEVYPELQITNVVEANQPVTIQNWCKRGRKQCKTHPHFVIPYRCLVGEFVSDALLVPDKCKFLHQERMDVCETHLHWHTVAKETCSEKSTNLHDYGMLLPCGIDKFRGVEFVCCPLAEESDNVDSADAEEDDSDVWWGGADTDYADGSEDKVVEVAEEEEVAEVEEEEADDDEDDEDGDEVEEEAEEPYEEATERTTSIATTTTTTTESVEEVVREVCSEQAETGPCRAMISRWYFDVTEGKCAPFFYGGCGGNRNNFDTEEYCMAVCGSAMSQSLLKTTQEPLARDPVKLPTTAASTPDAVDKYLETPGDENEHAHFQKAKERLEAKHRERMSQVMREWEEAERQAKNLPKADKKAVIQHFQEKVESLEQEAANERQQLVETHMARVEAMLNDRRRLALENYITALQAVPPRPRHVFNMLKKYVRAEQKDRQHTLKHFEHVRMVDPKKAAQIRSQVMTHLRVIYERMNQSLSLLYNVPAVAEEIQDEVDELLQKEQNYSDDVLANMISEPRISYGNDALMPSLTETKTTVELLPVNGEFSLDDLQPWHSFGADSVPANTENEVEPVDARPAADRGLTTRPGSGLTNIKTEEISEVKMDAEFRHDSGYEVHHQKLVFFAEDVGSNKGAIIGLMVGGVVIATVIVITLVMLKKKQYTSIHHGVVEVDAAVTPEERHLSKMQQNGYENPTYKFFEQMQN

[5] = Area under curve after administration to rats at a dose of 0.5 mg/kg orally; assay type: ADME, organism-based; set-up: dose 0.5 mg/kg, route oral; details: rat, in vivo, po
[6] = Total body clearance after administration to rats at a dose of 0.2 mg/kg intravenously; assay type: ADME, organism-based; set-up: dose 0.2 mg/kg, route intravenous; details: rat, in vivo, iv
[7] = Area under curve after administration to rats at a dose of 0.2 mg/kg intravenously; assay type: ADME, organism-based; set-up: dose 0.2 mg/kg, route intravenous; details: rat, in vivo, iv
[8] = biological target: T1, Amyloid-beta precursor protein; experiment: Inhibitory concentration against beta-amyloid-42 (Abeta42) secretion was evaluated in human neuroglioma cells (H4-APP695NL); assay type: functional, cell-based
How it was run: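 H4-APP695NL human neuroglioma cells (APP695 Swedish K595N/M596L) seeded at 2 × 10^5/well and grown 24 h to confluence. Increasing compound concentrations added overnight; DMSO 1% as vehicle. Supernatant Aβ42 or Aβ40 measured by electrochemiluminescence immunoassay: biotinylated 4G8 plus C-terminus-specific rabbit antibodies, captured on streptavidin beads.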
Target sequence in this assay (P05067 18-770 limits assumed): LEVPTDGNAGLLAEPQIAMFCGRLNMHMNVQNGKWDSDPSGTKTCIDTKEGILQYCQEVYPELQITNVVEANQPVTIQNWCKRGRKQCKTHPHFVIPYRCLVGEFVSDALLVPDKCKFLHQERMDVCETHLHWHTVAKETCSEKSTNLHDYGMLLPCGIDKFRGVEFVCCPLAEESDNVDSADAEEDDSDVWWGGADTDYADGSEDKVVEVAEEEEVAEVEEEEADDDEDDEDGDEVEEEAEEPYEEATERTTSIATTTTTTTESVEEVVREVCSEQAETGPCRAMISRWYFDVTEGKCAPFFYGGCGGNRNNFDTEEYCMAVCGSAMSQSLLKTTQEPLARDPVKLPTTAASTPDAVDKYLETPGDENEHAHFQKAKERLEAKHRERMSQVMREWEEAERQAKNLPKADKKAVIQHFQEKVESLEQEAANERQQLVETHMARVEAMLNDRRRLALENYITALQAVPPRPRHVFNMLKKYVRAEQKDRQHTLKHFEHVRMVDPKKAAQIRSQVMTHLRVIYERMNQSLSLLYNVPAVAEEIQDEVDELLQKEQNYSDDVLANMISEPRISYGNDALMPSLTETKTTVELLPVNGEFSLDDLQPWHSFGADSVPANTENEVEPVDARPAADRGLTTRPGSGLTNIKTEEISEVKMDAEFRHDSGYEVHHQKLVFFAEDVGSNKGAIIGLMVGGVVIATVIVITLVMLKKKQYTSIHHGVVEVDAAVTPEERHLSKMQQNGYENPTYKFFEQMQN

[9] = Maximal concentration in rats after 0.2 mg/kg intravenous dose; assay type: ADME, organism-based; set-up: dose 0.2 mg/kg, route intravenous; details: rat, in vivo

Cytochrome P450 2C9, sequence (P11712 whole entry, canonical isoform): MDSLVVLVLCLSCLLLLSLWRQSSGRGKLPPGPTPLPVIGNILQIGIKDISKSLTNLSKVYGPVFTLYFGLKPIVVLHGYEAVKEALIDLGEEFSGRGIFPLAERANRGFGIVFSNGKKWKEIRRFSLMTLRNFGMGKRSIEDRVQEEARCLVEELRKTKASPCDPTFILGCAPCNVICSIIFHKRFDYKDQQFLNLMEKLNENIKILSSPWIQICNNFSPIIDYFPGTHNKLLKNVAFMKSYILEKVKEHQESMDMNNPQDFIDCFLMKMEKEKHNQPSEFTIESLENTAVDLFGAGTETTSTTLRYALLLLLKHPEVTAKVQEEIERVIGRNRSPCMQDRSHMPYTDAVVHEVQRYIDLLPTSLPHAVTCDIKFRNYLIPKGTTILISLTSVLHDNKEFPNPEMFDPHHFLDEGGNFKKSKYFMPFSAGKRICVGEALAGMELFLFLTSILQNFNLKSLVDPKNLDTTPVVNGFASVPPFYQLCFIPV

Cmax [1]: 300 ng/mL | pIC50 (Cytochrome P450 2C9): 4.75 | Tmax [2]: 0.25 h | Tmax [3]: 8 h | inhibition [4]: 70% | AUC [5]: 6 µg/h/mL | Clearance [6]: 0.313 mL/min/kg | AUC [7]: 11 µg/h/mL | pIC50 [8]: 4.70 | Cmax [9]: 600 ng/mL
SMILES: O=C(O)C1(c2ccc(-c3ccc(OC4CCC(C(F)(F)F)CC4)cc3)c(F)c2)CC1 (stereo not given)

Source: ChEMBL document CHEMBL1141070, “Synthesis and biological activity of flurbiprofen analogues as selective inhibitors of beta-amyloid(1)(-)(42) secretion” (J Med Chem, 2005)
